Only some compounds are listed: those with a hit (about 1.9% of all), similar ones and a draw of the others.
LMPTP inh: LMPTP phosphatase inhibitors, primary screen, biochemical, fluorescence intensity, uHTS. Low molecular weight phosphotyrosine protein phosphatase (Homo sapiens), P24666. recombinant LMPTP-A, OMFP fluorogenic substrate. inhibition, % at 20 µM. 0.22% of 360,000 active;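 active means compounds that cut the enzyme signal by at least half of the control window in the single-dose screen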;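 further: plate controls were DMSO wells with enzyme plus substrate for no effect and substrate without enzyme for full effect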
Target sequence (P24666 whole entry, looked up): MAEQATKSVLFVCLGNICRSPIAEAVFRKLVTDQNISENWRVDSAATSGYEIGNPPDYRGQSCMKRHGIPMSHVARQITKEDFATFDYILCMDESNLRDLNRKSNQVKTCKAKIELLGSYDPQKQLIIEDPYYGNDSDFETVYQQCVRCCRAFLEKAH
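test system = LMPTP-A | amount = 0.625 nM LMPTP-A final | reagent = fluorogenic phosphatase substrate OMFP at 400 µM final | incubation = 50 min at room temperature | benchmarks = no-enzyme low control, uninhibited high control | medium = Bis-Tris pH 6.0, DTT, detergent | signal = fluorescence intensity of OMFP turnover product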
SUMO1 PPI mod: modulators of SUMO1 protein-protein interactions, primary screen, biochemical, uHTS. 0.33% of 360,000 active. inhibition, % at 20 µM. SUMO1 binding to a labelled peptide, TR-FRET, 1 h. AID 602429, 2012. Small ubiquitin-related modifier 1 (Homo sapiens), P63165; in the data active means inhibition above about 37%
Target sequence (P63165 whole entry, looked up): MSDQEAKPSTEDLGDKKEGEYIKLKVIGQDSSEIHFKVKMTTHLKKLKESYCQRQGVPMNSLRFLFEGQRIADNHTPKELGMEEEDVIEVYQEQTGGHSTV
FAS-TE inh: FAS thioesterase domain inhibitors, primary screen, biochemical, fluorescence intensity, uHTS. Fatty acid synthase (Homo sapiens), P49327. recombinant FAS-TE, OMFH fluorogenic substrate, fluorescence endpoint. 0.67% of 360,000 active. AID 602261, 2012. inhibition, % at 15 µM;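 active means compounds whose normalised, plate-corrected inhibition of enzyme fluorescence in the single-dose primary screen is 50% or more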;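 further: 0% = DMSO with enzyme and 100% = substrate without enzyme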
STEP inh: STEP phosphatase inhibitors, primary screen, biochemical, fluorescence intensity, uHTS | Tyrosine-protein phosphatase non-receptor type 5 (Homo sapiens), P54829 | recombinant STEP, OMFP fluorogenic substrate | inhibition, % at 20 µM | 0.25% of 360,000 active;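 active means inhibition at 20 µM, scaled per plate between control wells, above about 37%, limit read from the data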;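 further: 0% = DMSO with enzyme and substrate and 100% = substrate only without enzyme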
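Material: STEP (striatal-enriched tyrosine phosphatase) enzyme, cell-free; Compound dosing: 20 µM single dose in 1% DMSO; Technique: fluorescence read at 480 nm ex / 540 nm em; Times: reaction 20 min, ambient temperature; Medium: 50 mM Bis-Tris pH 6.0 with 2.5 mM DTT and 0.005% Tween 20; Also added: OMFP at 25 µM.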
Scp-1 inhibitor: Scp-1 phosphatase inhibitors, primary screen, biochemical, colorimetric, uHTS | inhibition, % at 20 µM | Carboxy-terminal domain RNA polymerase II polypeptide A small phosphatase 1 (Homo … | Recombinant Scp1, phosphopeptide, malachite green phosphate absorbance | AID 493091, 2011 | 0.88% of 340,000 active;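 active means inhibition above about 50% at 20 µM, limit read from the data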;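 further: plate controls were DMSO wells with enzyme for no effect and wells lacking enzyme for full effect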
Target sequence (Q9GZU7 76-261 limits assumed): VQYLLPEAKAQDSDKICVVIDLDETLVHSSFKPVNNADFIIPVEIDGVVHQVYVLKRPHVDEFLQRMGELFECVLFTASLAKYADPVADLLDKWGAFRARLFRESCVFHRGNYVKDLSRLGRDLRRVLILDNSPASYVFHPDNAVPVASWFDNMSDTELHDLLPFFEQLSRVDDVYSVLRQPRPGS
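Times: enzyme reaction 45 min at room temperature, colour 5 min, stabilisation 30 min. Material: SCP-1 catalytic fragment, aa 76-261. Medium: Acidic Tris acetate buffer with magnesium and detergent. Signal: colorimetric free-phosphate detection, absorbance 630 nm. Read-out basis: % inhibition of SCP-1 phosphate liberation. Reagent: Phosphorylated 17-residue peptide substrate.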
Scp-1 conf: Scp-1 phosphatase inhibitors, retest, confirmation, biochemical, colorimetric, single concentration. 61% of 2,500 active. inhibition, % at 20 µM. AID 540281, 2011. recombinant SCP-1 catalytic domain, phosphate release, malachite green absorbance. shares compounds with Scp-1 inhibitor;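 further: plate controls were DMSO with enzyme for no effect and buffer wells lacking enzyme for full effect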
MG interference: colorimetric readout interference by compounds, confirmation, artefact control for Scp-1 inhibitor project, biochemical, single concentration; shares compounds with Scp-1 inhibitor; Colorimetric interference counterscreen, malachite green absorbance 630 nm; apparent inhibition (interference), % at 20 µM; 2,500 tested, under 10 active; AID 540313, 2011;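 further: compounds added after enzyme reaction finished so only phosphate colour detection is probed; plate controls were DMSO wells with completed Scp-1 reaction for no effect and substrate wells lacking enzyme for full effect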
Scp1 DSF: Scp-1 binding by thermal shift, confirmation, orthogonal assay for Scp-1 inhibitor project, biophysical, differential scanning fluorimetry; shares compounds with Scp-1 inhibitor; Recombinant SCP1, Sypro Orange thermal shift Tm; thermal shift relative to vanadate control, % at 40 µM; 25% of 1,500 active; AID 540329, 2011;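 active means substances whose mean melting-temperature shift, as a percentage of the reference inhibitor's shift, reaches about 5.3%, limit read from the data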;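 further: 0% = Tm of DMSO wells and 100% = Tm with sodium orthovanadate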
* = called active by the depositor; . = no result shown; ! = not confirmed by another sample.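 How the source made its calls, unless noted: active means inhibition of at least 30% at 20 µM; inactive means the rest.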

SMILES	LMPTP inh	SUMO1 PPI mod	FAS-TE inh	STEP inh	Scp-1 inhibitor	Scp-1 conf	MG interference	others
COc1ccc(-c2csc(NC(=O)CSc3nc(C)nc4sc(C(=O)O)c(C)c34)n2)cc1	3	22	-52	0	87*	64*	-13	Scp1 DSF=10*
CC(NC(=O)COC(=O)c1cccc(S(=O)(=O)N2CCCC2)c1)c1ccccc1 (configuration not stated)	-2	-1	-2	-1	53*	-13	-17
CC1(C(=O)Nc2ccc3c(c2)OCCO3)CN(S(C)(=O)=O)CC(=O)N1CCc1ccccc1F (configuration not stated)	-1	-2	.	.	.	.	.
Cc1csc(=O)n1CC(=O)Nc1ccc(Cl)c(Cl)c1	2	-6	13	-5	-8	.	.
COc1ccc(S(=O)(=O)N2CCC(NC(=O)c3ccccc3)CC2)cc1	1	1	-4	-2	8	.	.
COc1ccc(OC)c([N+](=O)[O-])c1C(N)=O	14	5	-6	21	68*	62*	-7	Scp1 DSF=-10
CCCCNC(=O)c1ccc2nc(-c3ccco3)c(-c3ccco3)nc2c1	48	40*	0	3	53*	51*	-6	Scp1 DSF=13*
COC(=O)C1CCN(C(=O)CC(NC(=O)C(F)(F)F)c2cccs2)CC1 (configuration not stated)	-1	12	-4	-1	-1	.	.
Cc1ccc(S(=O)(=O)C=CS(=O)(=O)c2ccc(C)cc2)cc1	-1	4	16	0	.	.	.
CCCN(CCC)C(=O)C(CCC(=O)O)NC(=O)c1ccccc1 (configuration not stated)	-1	4	0	-2	-3	.	.
C=C(C)C(=O)N1CC2(CC(c3cccc(NC(=O)/C=C\C=C/C)c3)=NO2)C[C@H]1C(N)=O (some centres not stated)	-3	23	-15	4	52*	55*	-13	Scp1 DSF=-11
O=[N+]([O-])c1cccc(-c2csc(N/N=C/c3cccc(O)c3)n2)c1	5	-8	34	6	72*	51*	-13	Scp1 DSF=19*
Cc1c(C(=O)NCc2ccc(C(C)C)cc2)sc(=O)n1Cc1ccc(S(=O)(=O)N(C)C)cc1	2	3	29	-2	.	.	.
C[C@@]12C(=O)N(c3cccc(F)c3)C(=O)N1[C@H](c1ccc(F)cc1)[C@@H]1C(=O)N(C3CCCCC3)C(=O)[C@@H]12	0	-6	12	-4	-3	.	.
CC(=O)N(c1ccccc1)c1c(F)c(F)c(F)c(F)c1F	-1	-1	-3	-2	61*	-8	-13
COc1ccccc1CNC(=O)C[C@H]1CC[C@@H]2[C@H](COC[C@H](O)CN2Cc2ccc3c(c2)OCO3)O1	0	14	.	.	.	.	.
C[C@H](CO)N1C[C@H](C)[C@@H](CN(C)S(=O)(=O)c2ccccc2)Oc2ccc(NC(=O)C3CC3)cc2C1=O	-2	-4	-4	1	62*	0	-19
O=C(Nc1cccc([N+](=O)[O-])c1)c1cnccn1	3	-9	-10	4	58*	56*	-17	Scp1 DSF=6.4*
COc1ccc(C(=O)Nc2cc(-c3nn4c(C)nnc4s3)ccc2C)cc1	1	7	-3	4	-12	.	.
